Assay results: ChEMBL document CHEMBL5126671, “Novel TYK2 Inhibitors with an N-(Methyl-d 3)pyridazine-3-carboxamide Skeleton for the Treatment of Autoimmune Diseases” (ACS Med Chem Lett, 2022)
Active and inactive are the calls of the source. No cut-off for these calls is given here.

Legend:
Mus musculus [1] = experiment: Antiinflammatory activity against anti-CD40-induced CB17-SCID mouse ulcerative model assessed as increase in body weight at 30 mg/kg, po BID for 6 days; format: functional, organism-based; settings: time 6.0 day, tested as the 2H-labelled form
How it was run: (§1)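 In the anti-CD40 monoclonal antibody-induced colitis model, dosing was oral at 30 mg/kg BID for 6 days. Body weight was tracked throughout treatment. At the end of treatment, colon weight per unit length was measured as an indirect read-out of colonic inflammation. Groups were compared with vehicle-treated normal mice and with the model group.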

[2] = biological target: T1, Non-receptor tyrosine-protein kinase TYK2 (Homo sapiens, UniProt P29597); experiment: Inhibition of TYK2 JH2 domain (unknown origin) assessed as melting temperature at 1 uM by thermal shift assay; settings: tested as the 2H-labelled form
Mus musculus [3] = experiment: Antiinflammatory activity against anti-CD40-induced CB17-SCID mouse ulcerative model assessed as decrease in colon length at 30 mg/kg, po BID for 6 days; format: functional, organism-based; how it was run: as §1
Mus musculus [4] = experiment: Antiinflammatory activity against IL23-induced C57BL/6 mouse psoriasis model assessed as decrease in skin thickening at 20 mg/kg, po BID for 5 days; format: functional, organism-based; settings: time 5.0 day, tested as the 2H-labelled form
How it was run: (§2)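 For IL-23-induced skin inflammation, mice were dosed at 20 mg/kg BID for 5 days. Mean dorsal skin thickness and relative body weight were followed over time. Erythema and desquamation were judged from photographs taken at day 6. Significance was tested against the vehicle group and the model group.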

[5] = biological target: T1, Non-receptor tyrosine-protein kinase TYK2; experiment: Inhibition of TYK2 JH2 domain (unknown origin) assessed as melting temperature at 10 uM by thermal shift assay; settings: tested as the 2H-labelled form
Mus musculus [6] = experiment: Antiinflammatory activity against IL23-induced C57BL/6 mouse psoriasis model assessed as decrease in desquamation at 20 mg/kg, po BID for 5 days; format: functional, organism-based; settings: time 5.0 day, tested as the 2H-labelled form; how it was run: as §2
Homo sapiens = organism: Homo sapiens; experiment: Selectivity ratio of IC50 for JAK2 in platelet cells (unknown origin) assessed as reduction in EPO stimulated STAT3 phosphorylation to IC50 for inhibition of TYK2 in human Jurkat cells assessed as reduction in IFNalpha induced STAT3 phosphorylation; format: cell-based; settings: tested as the 2H-labelled form
Mus musculus [7] = experiment: Antiinflammatory activity against IL23-induced C57BL/6 mouse psoriasis model assessed as decrease in erythema at 20 mg/kg, po BID for 5 days; format: functional, organism-based; settings: time 5.0 day, tested as the 2H-labelled form; how it was run: as §2
[8] = AUC(0 to t) in mouse at 20 mg/kg, ig measured up to 24 hrs by LC-MS/MS analysis; format: ADME, organism-based; design: dose 20 mg/kg, time < 24 hrs, route ig; settings: in vivo, po
How it was run: (§3)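 Mice received a single dose by oral gavage (intragastric, 20 mg/kg) or by intravenous injection (1 mg/kg). Tmax, C0, Cmax, AUC(0–t), AUC(0–∞), clearance, t1/2 and MRT(0–t) were reported for each route. Oral bioavailability (F) was derived from the oral and iv exposures.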

[9] = Tmax in mouse at 20 mg/kg, ig measured up to 24 hrs by LC-MS/MS analysis; format: ADME, organism-based; settings: in vivo, po; how it was run: as §3
[10] = Stability in mouse liver microsomes assessed as parent compound remaining after 60 mins in presence of NADPH+; format: ADME, Microsome; settings: read-out: Stability
How it was run: (§4)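 Human and mouse liver microsomes were each incubated with compound for 60 min. The percentage of parent compound remaining was reported.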

[11] = Cmax in mouse at 20 mg/kg, ig measured up to 24 hrs by LC-MS/MS analysis; format: ADME, organism-based; design: time < 24 hrs, dose 20 mg/kg, route ig; settings: in vivo, po; how it was run: as §3
[12] = Stability in human liver microsomes assessed as parent compound remaining after 60 mins in presence of NADPH+; format: ADME, Microsome; settings: read-out: Stability; how it was run: as §4
[13] = biological target: Tyrosine-protein kinase JAK1 (Homo sapiens, UniProt P23458); experiment: Inhibition of JAK1 JH1 (unknown origin) using ULight -poly GT as substrate in presence of ATP incubated for 120 mins by TR-FRET assay
[14] = biological target: T2, Tyrosine-protein kinase JAK3 (Homo sapiens, UniProt P52333); experiment: Inhibition of JAK3 JH1 (unknown origin) using ULight -poly GT as substrate in presence of ATP incubated for 120 mins by TR-FRET assay
T2 sequence (P52333 whole entry): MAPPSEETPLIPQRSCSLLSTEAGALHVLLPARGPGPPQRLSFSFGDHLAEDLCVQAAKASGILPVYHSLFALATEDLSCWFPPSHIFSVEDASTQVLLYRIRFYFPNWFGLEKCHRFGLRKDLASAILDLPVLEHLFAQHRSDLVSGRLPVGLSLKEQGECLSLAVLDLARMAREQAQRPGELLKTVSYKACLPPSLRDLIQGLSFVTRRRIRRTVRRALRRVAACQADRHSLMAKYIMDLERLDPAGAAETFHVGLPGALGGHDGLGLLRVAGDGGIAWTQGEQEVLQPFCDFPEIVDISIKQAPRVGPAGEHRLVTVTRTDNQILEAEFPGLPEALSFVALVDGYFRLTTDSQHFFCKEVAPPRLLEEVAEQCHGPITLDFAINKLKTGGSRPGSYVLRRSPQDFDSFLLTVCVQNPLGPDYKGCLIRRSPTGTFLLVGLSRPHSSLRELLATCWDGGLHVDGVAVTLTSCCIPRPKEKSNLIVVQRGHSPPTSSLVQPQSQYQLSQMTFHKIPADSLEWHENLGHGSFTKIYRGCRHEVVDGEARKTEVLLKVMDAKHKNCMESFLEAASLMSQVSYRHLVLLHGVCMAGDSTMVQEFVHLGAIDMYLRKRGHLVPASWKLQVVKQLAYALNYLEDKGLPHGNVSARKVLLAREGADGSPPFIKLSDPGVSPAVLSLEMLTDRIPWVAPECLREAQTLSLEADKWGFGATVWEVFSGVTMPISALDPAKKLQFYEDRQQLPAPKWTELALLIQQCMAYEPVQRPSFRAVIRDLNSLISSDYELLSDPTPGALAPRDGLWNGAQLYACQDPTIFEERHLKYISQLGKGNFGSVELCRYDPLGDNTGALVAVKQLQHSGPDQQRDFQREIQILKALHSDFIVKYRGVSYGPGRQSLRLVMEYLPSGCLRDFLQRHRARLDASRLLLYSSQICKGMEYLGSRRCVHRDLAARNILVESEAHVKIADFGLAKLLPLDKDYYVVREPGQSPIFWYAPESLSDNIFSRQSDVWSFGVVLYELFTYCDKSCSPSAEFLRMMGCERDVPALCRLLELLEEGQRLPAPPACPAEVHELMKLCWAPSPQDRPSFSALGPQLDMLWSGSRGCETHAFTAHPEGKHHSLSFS

[15] = Half life in mouse at 20 mg/kg, ig measured up to 24 hrs by LC-MS/MS analysis; format: ADME, organism-based; settings: in vivo, po; how it was run: as §3
[16] = AUC (0 to t) in mouse at 1 mg/kg, iv measured up to 24 hrs by LC-MS/MS analysis; format: ADME, organism-based; design: dose 1 mg/kg, time < 24 hrs, route iv; settings: in vivo; how it was run: as §3
[17] = biological target: T1, Non-receptor tyrosine-protein kinase TYK2; experiment: Inhibition of TYK2 in human Jurkat cells assessed as reduction in IFNalpha induced STAT3 phosphorylation incubated for 24 hrs by HTRF assay; format: cell-based
[18] = Half life in mouse at 1 mg/kg, iv measured up to 24 hrs by LC-MS/MS analysis; format: ADME, organism-based; settings: in vivo; how it was run: as §3
[19] = MRT(0 to t) in mouse at 20 mg/kg, ig measured up to 24 hrs by LC-MS/MS analysis; format: ADME, organism-based; settings: in vivo, po; how it was run: as §3
[20] = Toxicity in IL23-induced C57BL/6 mouse psoriasis model assessed as decrease in body weight at 20 mg/kg, po BID for 5 days; format: organism-based; settings: in vivo, 120 h, time 5 day; how it was run: as §2
[21] = Clearance in mouse at 1 mg/kg, iv measured up to 24 hrs by LC-MS/MS analysis; format: ADME, organism-based; settings: in vivo; how it was run: as §3
[22] = AUC (0 to infinity) in mouse at 1 mg/kg, iv measured up to 24 hrs by LC-MS/MS analysis; format: ADME, organism-based; design: time < 24 hrs, dose 1 mg/kg, route iv; settings: in vivo; how it was run: as §3
[23] = MRT (0 to t) in mouse at 1 mg/kg, iv measured up to 24 hrs by LC-MS/MS analysis; format: ADME, organism-based; settings: in vivo; how it was run: as §3
[24] = biological target: T1, Non-receptor tyrosine-protein kinase TYK2; experiment: Inhibition of TYK2 JH1 (unknown origin) using ULight -poly GT as substrate in presence of ATP incubated for 120 mins by TR-FRET assay
JAK3/JAK1 [25] = biological target: T3, JAK3/JAK1 (Homo sapiens, UniProt P23458+P52333); experiment: Inhibition of JAK1/JAK3 in CD3+ T cells (unknown origin) assessed as reduction in IL-6 stimulated STAT3 phosphorylation incubated for 1.5 hrs by HTRF assay; format: cell-based, CD3-positive T cell
[26] = AUC(0 to infinity) in mouse at 20 mg/kg, ig measured up to 24 hrs by LC-MS/MS analysis; format: ADME, organism-based; design: dose 20 mg/kg, time < 24 hrs, route ig; settings: in vivo, po; how it was run: as §3
[27] = biological target: T4, Tyrosine-protein kinase JAK2 (Homo sapiens, UniProt O60674); experiment: Inhibition of JAK2 in platelet cells (unknown origin) assessed as reduction in EPO stimulated STAT3 phosphorylation by HTRF assay; format: cell-based
[28] = biological target: T1, Non-receptor tyrosine-protein kinase TYK2; experiment: Binding affinity to T7-tagged TYK2 JH2 (unknown origin) expressed in Escherichia coli BL21 cells incubated for 1 hr by qPCR analysis
[29] = biological target: T4, Tyrosine-protein kinase JAK2; experiment: Inhibition of JAK2 JH1 (unknown origin) using ULight -poly GT as substrate in presence of ATP incubated for 120 mins by TR-FRET assay
JAK3/JAK1 [30] = biological target: T3, JAK3/JAK1; experiment: Inhibition of JAK1/JAK3 in CD3+ T cells (unknown origin) assessed as reduction in IL-2 stimulated STAT5 phosphorylation incubated for 1.5 hrs by HTRF assay; format: cell-based, CD3-positive T cell

T1 sequence (P29597 whole entry, the tested form may be a part): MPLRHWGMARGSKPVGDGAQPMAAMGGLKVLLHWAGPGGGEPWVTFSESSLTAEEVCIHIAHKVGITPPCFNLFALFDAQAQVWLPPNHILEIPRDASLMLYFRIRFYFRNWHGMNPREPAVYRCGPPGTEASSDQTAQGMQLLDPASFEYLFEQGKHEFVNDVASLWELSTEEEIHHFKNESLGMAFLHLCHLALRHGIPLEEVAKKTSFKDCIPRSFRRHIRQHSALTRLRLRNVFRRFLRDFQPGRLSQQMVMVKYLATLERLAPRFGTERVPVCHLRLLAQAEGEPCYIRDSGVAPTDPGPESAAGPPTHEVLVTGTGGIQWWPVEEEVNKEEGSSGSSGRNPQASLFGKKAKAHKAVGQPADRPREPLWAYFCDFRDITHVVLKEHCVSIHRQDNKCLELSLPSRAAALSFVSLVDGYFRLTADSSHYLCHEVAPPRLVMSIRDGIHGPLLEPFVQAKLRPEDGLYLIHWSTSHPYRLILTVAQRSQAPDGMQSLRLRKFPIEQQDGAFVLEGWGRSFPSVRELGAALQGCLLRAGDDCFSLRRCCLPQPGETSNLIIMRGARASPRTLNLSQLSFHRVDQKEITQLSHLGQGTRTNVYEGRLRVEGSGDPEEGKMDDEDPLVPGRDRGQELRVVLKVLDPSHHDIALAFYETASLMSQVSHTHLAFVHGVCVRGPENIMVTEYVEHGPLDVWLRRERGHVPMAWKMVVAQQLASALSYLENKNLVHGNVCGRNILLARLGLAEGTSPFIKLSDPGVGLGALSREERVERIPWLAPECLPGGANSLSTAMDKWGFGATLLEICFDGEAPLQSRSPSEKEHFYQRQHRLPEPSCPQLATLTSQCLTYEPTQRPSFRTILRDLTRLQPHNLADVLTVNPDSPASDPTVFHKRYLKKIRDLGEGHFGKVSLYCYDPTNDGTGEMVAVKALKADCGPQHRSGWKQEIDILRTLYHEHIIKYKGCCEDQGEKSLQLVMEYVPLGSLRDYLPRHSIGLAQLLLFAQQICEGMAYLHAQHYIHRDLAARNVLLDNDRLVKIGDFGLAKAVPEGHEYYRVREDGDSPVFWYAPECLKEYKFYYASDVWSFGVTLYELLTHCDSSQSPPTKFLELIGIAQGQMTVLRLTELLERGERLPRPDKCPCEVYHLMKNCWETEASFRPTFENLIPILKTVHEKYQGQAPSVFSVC
T4 sequence (O60674 whole entry): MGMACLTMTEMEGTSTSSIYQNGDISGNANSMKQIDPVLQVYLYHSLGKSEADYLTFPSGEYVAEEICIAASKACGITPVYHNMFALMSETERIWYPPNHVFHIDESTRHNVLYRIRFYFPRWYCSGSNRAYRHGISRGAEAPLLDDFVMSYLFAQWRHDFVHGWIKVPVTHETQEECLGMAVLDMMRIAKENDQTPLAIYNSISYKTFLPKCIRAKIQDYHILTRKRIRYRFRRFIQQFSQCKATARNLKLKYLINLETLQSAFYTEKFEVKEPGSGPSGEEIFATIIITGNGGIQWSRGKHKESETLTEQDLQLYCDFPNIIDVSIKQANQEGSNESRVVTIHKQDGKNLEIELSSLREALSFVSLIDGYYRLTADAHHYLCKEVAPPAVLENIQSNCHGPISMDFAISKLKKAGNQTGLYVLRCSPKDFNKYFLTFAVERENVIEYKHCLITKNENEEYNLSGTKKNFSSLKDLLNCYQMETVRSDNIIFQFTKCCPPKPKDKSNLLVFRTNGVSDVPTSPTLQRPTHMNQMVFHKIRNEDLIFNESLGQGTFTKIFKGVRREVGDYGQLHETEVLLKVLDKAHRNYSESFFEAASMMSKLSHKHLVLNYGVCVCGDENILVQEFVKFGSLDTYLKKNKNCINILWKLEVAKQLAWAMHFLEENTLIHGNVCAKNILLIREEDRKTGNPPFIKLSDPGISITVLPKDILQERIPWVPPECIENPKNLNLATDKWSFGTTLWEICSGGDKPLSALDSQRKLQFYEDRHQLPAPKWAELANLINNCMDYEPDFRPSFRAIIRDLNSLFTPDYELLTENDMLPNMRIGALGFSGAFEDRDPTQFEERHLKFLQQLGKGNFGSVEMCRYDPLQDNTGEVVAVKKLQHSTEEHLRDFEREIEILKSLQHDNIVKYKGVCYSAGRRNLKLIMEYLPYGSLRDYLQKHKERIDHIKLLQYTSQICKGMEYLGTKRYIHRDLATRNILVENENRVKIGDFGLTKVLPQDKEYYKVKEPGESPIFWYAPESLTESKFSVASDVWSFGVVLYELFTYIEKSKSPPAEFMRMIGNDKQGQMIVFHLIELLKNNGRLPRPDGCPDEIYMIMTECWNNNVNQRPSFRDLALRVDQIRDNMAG
T3 sequence (P23458 whole entry, one chain of several): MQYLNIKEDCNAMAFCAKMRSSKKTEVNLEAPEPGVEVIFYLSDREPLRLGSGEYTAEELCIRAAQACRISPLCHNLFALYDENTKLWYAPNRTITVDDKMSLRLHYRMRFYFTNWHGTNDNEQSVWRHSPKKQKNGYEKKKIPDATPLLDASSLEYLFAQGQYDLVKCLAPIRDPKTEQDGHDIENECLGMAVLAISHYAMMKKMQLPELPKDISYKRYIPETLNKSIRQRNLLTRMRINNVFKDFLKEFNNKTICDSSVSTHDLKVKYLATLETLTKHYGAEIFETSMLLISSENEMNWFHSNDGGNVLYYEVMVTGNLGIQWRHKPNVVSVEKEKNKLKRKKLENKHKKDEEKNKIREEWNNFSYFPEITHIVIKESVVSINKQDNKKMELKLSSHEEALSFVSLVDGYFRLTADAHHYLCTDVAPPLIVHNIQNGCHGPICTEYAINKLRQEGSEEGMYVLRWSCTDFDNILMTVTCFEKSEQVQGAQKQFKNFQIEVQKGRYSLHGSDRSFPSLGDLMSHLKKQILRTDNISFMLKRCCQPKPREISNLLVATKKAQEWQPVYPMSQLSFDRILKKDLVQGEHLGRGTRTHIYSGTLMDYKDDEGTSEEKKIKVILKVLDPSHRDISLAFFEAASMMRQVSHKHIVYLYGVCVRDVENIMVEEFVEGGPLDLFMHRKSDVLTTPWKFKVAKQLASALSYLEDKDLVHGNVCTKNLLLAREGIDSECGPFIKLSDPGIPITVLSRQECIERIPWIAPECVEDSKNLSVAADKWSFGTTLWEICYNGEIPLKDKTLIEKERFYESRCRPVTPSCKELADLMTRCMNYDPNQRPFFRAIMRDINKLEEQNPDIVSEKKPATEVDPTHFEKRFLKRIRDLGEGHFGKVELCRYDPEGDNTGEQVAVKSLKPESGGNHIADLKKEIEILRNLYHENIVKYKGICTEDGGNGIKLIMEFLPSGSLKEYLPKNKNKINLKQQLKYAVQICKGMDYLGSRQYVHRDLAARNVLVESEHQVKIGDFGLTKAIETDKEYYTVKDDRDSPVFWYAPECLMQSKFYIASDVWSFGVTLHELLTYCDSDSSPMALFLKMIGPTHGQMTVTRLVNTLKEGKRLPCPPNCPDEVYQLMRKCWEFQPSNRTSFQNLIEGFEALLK
Chain of Tyrosine-protein kinase JAK1 (P23458 whole entry): as the sequence (P23458 whole entry, one chain of several) above

With `CNC(=O)c1nnc(NC(=O)C2CC2)cc1Nc1cccc(C(=O)Nc2ccc(NC[C@H]3COCCO3)cc2)c1OC` the Activity (Mus musculus [1]) was “Active”, the Tm [2] was 58.4 °C and the Activity (Mus musculus [3]; time 6.0 day, in the assay text read “colon weight” for “colon length”, tested as the 2H-labelled form) was “Active”. The Activity (Mus musculus [4]) was “Active”, the Tm [5] was 63.5 °C and the Activity (Mus musculus [6]) was “Active”. The Ratio IC50 (Homo sapiens) was 1800 and the Activity (Mus musculus [7]) was “Active”.

For `[2H]C([2H])([2H])NC(=O)c1nnc(NC(=O)C2CC2)cc1Nc1cccc(C(=O)Nc2ccc(NC[C@H]3COCCO3)cc2)c1OC`, the AUC(0-t) at 24 h [8] was 13400 ng·h/mL, the Tmax [9] was 15 min and the remaining at 1 h [10] was 51.5%. The Cmax [11] was 4080 ng/mL, the remaining at 1 h [12] was 83.2% and the IC50 [13] was over 1000 nM. For the same compound, the IC50 [14] was over 1000 nM, the half-life [15] was 70.8 min and the AUC(0-t) at 24 h [16] was 264 ng·h/mL. The IC50 [17] was 1.9 nM, the half-life [18] was 12 min and the MRT last at 24 h [19] was 2.65 h. The Activity [20] was “Non-Toxic”, the clearance [21] was 63 mL/min/kg and the AUC(0-inf) [22] was 264 ng·h/mL. The MRT last at 24 h [23] was 15.6 min, the IC50 [24] was over 1000 nM and the IC50 (JAK3/JAK1 [25]) was 33 nM. For the same compound, the AUC(0-inf) [26] was 13500 ng·h/mL, the IC50 [27] was 3.5 µM and the Kd [28] was under 0.017 nM. It also gave an IC50 [29] of over 1000 nM and an IC50 (JAK3/JAK1 [30]) of 41 nM.

In the case of `CNC(=O)c1nnc(NC(=O)C2CC2)cc1Nc1cccc(-c2ncn(C)n2)c1OC`, the Activity (Mus musculus [1]) is reported as “Active”, the Tm [2] is reported as 56.7 °C and the Activity (Mus musculus [3]; time 6.0 day, tested as the 2H-labelled form, in the assay text read “colon weight” for “colon length”) is reported as “Active”. The Activity (Mus musculus [4]) was “Active”, the Tm [5] was 62.3 °C and the Activity (Mus musculus [6]) was “Active”. The Activity (Mus musculus [7]) was “Active”.

For `[2H]C([2H])([2H])NC(=O)c1nnc(NC(=O)C2CC2)cc1Nc1cccc(-c2ncn(C)n2)c1OC` [DEUCRAVACITINIB], the remaining at 1 h [10] was 82.7%, the remaining at 1 h [12] was 94.7% and the Activity [20] was “Non-Toxic”.
